According to ChEMBL document CHEMBL1121996, “A new stable prostacyclin mimic, 7-oxoprostaglandin I2” (J Med Chem, 1982):

Assays:
Homo sapiens = species: Homo sapiens; assay: Inhibitory concentration of compound in human platelet rich plasma against 2 umol of ADP-induced aggregation; type: functional
Canis familiaris [1] = assay: Percent change in total peripheral resistance produced by the compound on dogs by intravenous infusion rate of 1000 ng/kg/min; type: functional, Canis lupus familiaris
Summary of the method: (§1)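 The compound was infused into a femoral vein at increasing concentrations, each dose level for 3 min. Mean peripheral blood pressure was taken in the femoral artery and heart rate by cardiotachometer. Total and coronary vascular resistance were calculated as blood pressure divided by the corresponding flow. Values are maximum changes as percent of resting values.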

Bos taurus = species: Bos taurus; assay: Effective concentration of compound for relaxation of bovine coronary artery; type: functional
Canis familiaris [2] = assay: Percent change in heart rate produced by the compound on dogs by intravenous infusion rate of 1000 ng/kg/min; type: functional, Canis lupus familiaris; summary of the method: as §1
Canis familiaris [3] = assay: Percent change in heart rate produced by the compound on dogs by intravenous infusion rate of 5000 ng/kg/min; type: functional, Canis lupus familiaris; summary of the method: as §1
Canis familiaris [4] = assay: Percent change in blood pressure produced by the compound on dogs by intravenous infusion rate of 500 ng/kg/min; type: functional, Canis lupus familiaris; summary of the method: as §1
Canis familiaris [5] = assay: Percent change in blood pressure produced by the compound on dogs by intravenous infusion rate of 1000 ng/kg/min; type: functional, Canis lupus familiaris; summary of the method: as §1
[6] = biological target: Adenylate cyclase type 1 (Homo sapiens) (UniProt Q08828); assay: Activation of human platelet adenylate cyclase at the concentration of 10 uMol; type: functional
Summary of the method: (§2)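 Adenylate cyclase in membranes prepared from human platelet-rich plasma, compound tested as Na salt. Activity is given as percent (mean ± SE) of measurable enzyme activity without drug, n = 8, with significance tested against the respective control. The method follows ref 17.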

Canis familiaris [7] = assay: Percent change in cardiac out put produced by the compound on dogs by intravenous infusion rate of 1000 ng/kg/min; type: functional, Canis lupus familiaris, Heart; summary of the method: as §1
Canis familiaris [8] = assay: Percent change in cardiac out put produced by the compound on dogs by intravenous infusion rate of 5000 ng/kg/min; type: functional, Canis lupus familiaris, Heart; summary of the method: as §1
Canis familiaris [9] = assay: Percent change in blood pressure produced by the compound on dogs by intravenous infusion rate of 5000 ng/kg/min; type: functional, Canis lupus familiaris; summary of the method: as §1
[10] = biological target: Adenylate cyclase type 1 (Homo sapiens) (UniProt Q08828); assay: Activation of human platelet adenylate cyclase at the concentration of 1 uMol; type: functional; summary of the method: as §2
Canis familiaris [11] = assay: Percent change in cardiac out put produced by the compound on dogs by intravenous infusion rate of 500 ng/kg/min; type: functional, Canis lupus familiaris, Heart; summary of the method: as §1
Canis familiaris [12] = assay: Percent change in coronary resistance produced by the compound on dogs by intravenous infusion rate of 1000 ng/kg/min; type: functional, Canis lupus familiaris; summary of the method: as §1
Canis familiaris [13] = assay: Percent change in total peripheral resistance produced by the compound on dogs by intravenous infusion rate of 5000 ng/kg/min; type: functional, Canis lupus familiaris; summary of the method: as §1
Canis familiaris [14] = assay: Percent change in total peripheral resistance produced by the compound on dogs by intravenous infusion rate of 500 ng/kg/min; type: functional, Canis lupus familiaris; summary of the method: as §1
Canis familiaris [15] = assay: Percent change in heart rate produced by the compound on dogs by intravenous infusion rate of 500 ng/kg/min; type: functional, Canis lupus familiaris; summary of the method: as §1
Canis familiaris [16] = assay: Percent change in coronary resistance produced by the compound on dogs by intravenous infusion rate of 500 ng/kg/min; type: functional, Canis lupus familiaris; summary of the method: as §1
Canis familiaris [17] = assay: Percent change in coronary resistance produced by the compound on dogs by intravenous infusion rate of 5000 ng/kg/min; type: functional, Canis lupus familiaris; summary of the method: as §1
Canis familiaris [18] = assay: Percent change in blood pressure produced by the compound on dogs by intravenous infusion rate of 50 ng/kg/min; type: functional, Canis lupus familiaris; summary of the method: as §1
Canis familiaris [19] = assay: Percent change in total peripheral resistance produced by the compound on dogs by intravenous infusion rate of 50 ng/kg/min; type: functional, Canis lupus familiaris; summary of the method: as §1
Canis familiaris [20] = assay: Percent change in coronary resistance produced by the compound on dogs by intravenous infusion rate of 50 ng/kg/min; type: functional, Canis lupus familiaris; summary of the method: as §1
Canis familiaris [21] = assay: Percent change in cardiac out put produced by the compound on dogs by intravenous infusion rate of 50 ng/kg/min; type: functional, Canis lupus familiaris, Heart; summary of the method: as §1
Canis familiaris [22] = assay: Percent change in heart rate produced by the compound on dogs by intravenous infusion rate of 50 ng/kg/min; type: functional, Canis lupus familiaris; summary of the method: as §1

Chain of Adenylate cyclase type 1 (Homo sapiens) (Q08828 whole entry, looked up, the tested form may be a part): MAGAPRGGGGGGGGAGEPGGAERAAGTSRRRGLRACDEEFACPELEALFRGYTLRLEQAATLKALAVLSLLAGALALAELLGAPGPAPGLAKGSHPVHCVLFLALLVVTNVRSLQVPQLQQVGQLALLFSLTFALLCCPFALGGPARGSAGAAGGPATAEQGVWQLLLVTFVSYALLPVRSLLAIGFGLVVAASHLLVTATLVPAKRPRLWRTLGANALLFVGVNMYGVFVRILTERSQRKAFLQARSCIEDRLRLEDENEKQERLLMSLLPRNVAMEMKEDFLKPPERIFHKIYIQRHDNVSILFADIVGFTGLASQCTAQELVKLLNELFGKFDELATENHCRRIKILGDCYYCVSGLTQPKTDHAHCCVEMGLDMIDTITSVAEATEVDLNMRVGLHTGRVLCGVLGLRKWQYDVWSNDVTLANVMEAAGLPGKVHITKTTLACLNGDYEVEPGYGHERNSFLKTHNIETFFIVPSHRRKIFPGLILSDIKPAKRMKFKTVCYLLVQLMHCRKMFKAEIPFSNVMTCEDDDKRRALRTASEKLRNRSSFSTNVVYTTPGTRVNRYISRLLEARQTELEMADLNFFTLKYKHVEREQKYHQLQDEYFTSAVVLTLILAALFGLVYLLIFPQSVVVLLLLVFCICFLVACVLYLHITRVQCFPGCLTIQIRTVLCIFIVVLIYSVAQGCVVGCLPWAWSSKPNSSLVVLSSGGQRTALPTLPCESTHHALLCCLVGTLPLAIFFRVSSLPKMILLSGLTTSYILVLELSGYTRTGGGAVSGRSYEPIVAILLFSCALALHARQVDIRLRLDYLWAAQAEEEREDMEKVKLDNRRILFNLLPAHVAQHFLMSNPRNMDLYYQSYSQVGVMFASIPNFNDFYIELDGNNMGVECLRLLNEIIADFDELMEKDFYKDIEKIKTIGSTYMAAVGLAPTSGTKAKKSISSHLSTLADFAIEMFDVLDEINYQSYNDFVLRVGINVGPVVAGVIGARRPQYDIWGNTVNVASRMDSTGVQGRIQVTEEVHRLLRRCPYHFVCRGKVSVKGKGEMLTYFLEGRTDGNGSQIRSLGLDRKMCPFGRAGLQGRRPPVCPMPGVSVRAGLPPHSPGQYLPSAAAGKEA

CCCCC[C@H](O)/C=C/[C@@H]1[C@H]2C(=O)/C(=C/CCCC(=O)[O-])O[C@H]2C[C@H]1O.[Na+]
IC50 (Homo sapiens): 15 ng/mL

CCCCC[C@H](O)/C=C/[C@H]1[C@H](O)CC2O/C(=C\CCCC(=O)[O-])C(=O)[C@@H]21.[Na+] (stereo partly drawn)
Hemodynamic change (Canis familiaris [1]): -13.3%
EC50 (Bos taurus): 402 nM
Hemodynamic change (Canis familiaris [2]): -2%
Hemodynamic change (Canis familiaris [3]): -13.8%
Hemodynamic change (Canis familiaris [4]): -8.1%
Hemodynamic change (Canis familiaris [5]): -13.3%
Activity [6]: 825%
Hemodynamic change (Canis familiaris [7]): -3.9%
Hemodynamic change (Canis familiaris [8]): -22.3%
Hemodynamic change (Canis familiaris [9]): -49%
Activity [10]: 239%
Hemodynamic change (Canis familiaris [11]): -1.6%
Hemodynamic change (Canis familiaris [12]): -6.1%
Hemodynamic change (Canis familiaris [13]): -40.7%
Hemodynamic change (Canis familiaris [14]): -8.3%
Hemodynamic change (Canis familiaris [15]): 0%
Hemodynamic change (Canis familiaris [16]): -2.2%
Hemodynamic change (Canis familiaris [17]): -28.8%

CCCCC[C@H](O)/C=C/[C@@H]1[C@H]2C/C(=C/CCCC(=O)[O-])O[C@H]2C[C@H]1O.[Na+] [EPOPROSTENOL SODIUM]
EC50 (Bos taurus): 43 nM
Hemodynamic change (Canis familiaris [18]): -13.6%
Hemodynamic change (Canis familiaris [19]): -11.5%
IC50 (Homo sapiens): 1 ng/mL
Activity [6]: 1740%
Hemodynamic change (Canis familiaris [20]): -2.8%
Activity [10]: 374%
Hemodynamic change (Canis familiaris [21]): -5.6%
Hemodynamic change (Canis familiaris [22]): 3.6%
